The values that follow come from ChEMBL document CHEMBL1649533, “GES-11, a novel integron-associated GES variant in Acinetobacter baumannii” (2009).

Holding throughout (type): functional
Assay [1] concerns Acinetobacter baumannii. Nature of the assay: Antibacterial activity against Acinetobacter baumannii BM4674 isolated from the tibia fracture of a patient by Etest method. The essentials:
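MICs read by Etest gradient strips on Mueller-Hinton agar against the clinical isolate (Nancy, France, September 2008); reported in μg/ml and interpreted with Comité de l'Antibiogramme de la Société Française de Microbiologie breakpoints.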

In assay [2] the test system is Acinetobacter baumannii. Nature of the assay: Antibacterial activity against Acinetobacter baumannii BM4652. An outline of the steps: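 MIC by Etest on Mueller-Hinton agar; interpretation by Comité de l'Antibiogramme de la Société Française de Microbiologie breakpoints. A. baumannii BM4652 is the recipient strain used in conjugation with BM4674 (solid medium; transconjugants selected on apramycin 80 μg/ml plus ceftazidime 16 μg/ml). MIC values in μg/ml.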

The subject of assay [3] is Acinetobacter baumannii. In words: Antibacterial activity against Acinetobacter baumannii BM4652 harboring plasmid IP847.
Assay [4] has as its system Escherichia coli. In words: Antibacterial activity against Escherichia coli Top10.
Assay [5] has as its system Escherichia coli. Nature of the assay: Antibacterial activity against ESBL-positive Escherichia coli Top10 harboring plasmid AT517.
In assay [6] the test system is Escherichia coli. In words: Antibacterial activity against […] OmpF and OmpC porin-deficient Escherichia coli HB4.
For assay [7], the system named is Escherichia coli. In words: Antibacterial activity against […] OmpF and OmpC porin-deficient Escherichia coli HB4 harboring plasmid AT517.

Values after ≈ are worked out from the molar mass of the structure shown.

On to `CC(C)(O/N=C(\C(=O)N[C@@H]1C(=O)N2C(C(=O)[O-])=C(C[n+]3ccccc3)CS[C@H]12)c1csc(N)n1)C(=O)O` [CEFTAZIDIME], for which the MIC against Acinetobacter baumannii [1] was > 256 µg/mL; against Acinetobacter baumannii [2], 1.5 µg/mL (≈ 2.74 µM); in the assay with Acinetobacter baumannii [3], > 256 µg/mL; in the assay on Escherichia coli [4] it was 0.75 µg/mL (≈ 1.37 µM); against Escherichia coli [5], > 256 µg/mL; in the assay with Escherichia coli [6], 0.5 µg/mL (≈ 0.915 µM). Besides, the MIC in the assay with Escherichia coli [7] is > 256 µg/mL.
As to `C[C@H]1[C@H](NC(=O)/C(=N\OC(C)(C)C(=O)O)c2csc(N)n2)C(=O)N1S(=O)(=O)O` [AZTREONAM], the MIC in the assay with Acinetobacter baumannii [1] is > 256 µg/mL; against Acinetobacter baumannii [2], 1 µg/mL (≈ 2.3 µM); against Acinetobacter baumannii [3], > 256 µg/mL; in the assay with Escherichia coli [4], 0.125 µg/mL (≈ 0.287 µM); against Escherichia coli [5], 24 µg/mL (≈ 55.1 µM); with Escherichia coli [6], 0.75 µg/mL (≈ 1.72 µM). Besides, the MIC in the assay with Escherichia coli [7] turned out to be 48 µg/mL (≈ 110 µM).
For `CO/N=C(\C(=O)N[C@@H]1C(=O)N2C(C(=O)[O-])=C(C[N+]3(C)CCCC3)CS[C@H]12)c1csc(N)n1` [CEFEPIME], the MIC was > 256 µg/mL against Acinetobacter baumannii [1]; 0.19 µg/mL (≈ 0.395 µM) against Acinetobacter baumannii [2]; 64 µg/mL (≈ 133 µM) with Acinetobacter baumannii [3]; 0.032 µg/mL (≈ 0.0666 µM) in the assay with Escherichia coli [4]; 2 µg/mL (≈ 4.16 µM) in the assay on Escherichia coli [5]; 0.5 µg/mL (≈ 1.04 µM) with Escherichia coli [6]. In addition, the MIC against Escherichia coli [7] amounted to 96 µg/mL (≈ 200 µM).
Consider `CO/N=C(\C(=O)N[C@@H]1C(=O)N2C(C(=O)O)=C(COC(C)=O)CS[C@H]12)c1csc(N)n1` [CEFOTAXIME], for which the MIC with Acinetobacter baumannii [1] is > 256 µg/mL; in the assay with Acinetobacter baumannii [2], 1 µg/mL (≈ 2.2 µM); against Acinetobacter baumannii [3] it was > 256 µg/mL; with Escherichia coli [4], 0.064 µg/mL (≈ 0.141 µM); against Escherichia coli [5], > 256 µg/mL; in the assay on Escherichia coli [6], 0.5 µg/mL (≈ 1.1 µM). In addition, the MIC against Escherichia coli [7] is > 256 µg/mL.
Regarding `C[C@@H](O)[C@H]1C(=O)N2C(C(=O)O)=C(S[C@@H]3CN[C@H](C(=O)N(C)C)C3)[C@H](C)[C@H]12` [MEROPENEM], the MIC against Acinetobacter baumannii [1] came to 6 µg/mL (≈ 15.6 µM); against Acinetobacter baumannii [2], 0.064 µg/mL (≈ 0.167 µM); against Acinetobacter baumannii [3] it was 1.5 µg/mL (≈ 3.91 µM); against Escherichia coli [4] it was 0.016 µg/mL (≈ 0.0417 µM); against Escherichia coli [5], 0.047 µg/mL (≈ 0.123 µM); against Escherichia coli [6], 0.25 µg/mL (≈ 0.652 µM). Besides, the lowest concentration to inhibit growth with Escherichia coli [7] (MIC) was 4 µg/mL (≈ 10.4 µM).
Consider `CO[C@@]1(NC(=O)Cc2cccs2)C(=O)N2C(C(=O)O)=C(COC(N)=O)CS[C@@H]21` [CEFOXITIN], for which the MIC with Acinetobacter baumannii [1] was 192 µg/mL (≈ 449 µM); against Acinetobacter baumannii [2], 8 µg/mL (≈ 18.7 µM); with Acinetobacter baumannii [3], 12 µg/mL (≈ 28.1 µM); with Escherichia coli [4] it was 6 µg/mL (≈ 14 µM); with Escherichia coli [5], 6 µg/mL (≈ 14 µM); in the assay with Escherichia coli [6], 96 µg/mL (≈ 225 µM). Further, the MIC in the assay on Escherichia coli [7] was > 256 µg/mL.
On to `C[C@@H](O)[C@H]1C(=O)N2C(C(=O)O)=C(SCCNC=N)C[C@H]12` [IMIPENEM ANHYDROUS], for which the MIC against Acinetobacter baumannii [1] amounted to 4 µg/mL (≈ 13.4 µM); in the assay with Acinetobacter baumannii [2] it was 0.125 µg/mL (≈ 0.418 µM); against Acinetobacter baumannii [3], 0.75 µg/mL (≈ 2.51 µM); against Escherichia coli [4] it was 0.19 µg/mL (≈ 0.635 µM); with Escherichia coli [6], 0.125 µg/mL (≈ 0.418 µM); in the assay with Escherichia coli [7], 8 µg/mL (≈ 26.7 µM).
